The values that follow come from ChEMBL document CHEMBL4350996, “C8-substituted pyrido[3,4-d]pyrimidin-4(3H)-ones: Studies towards the identification of potent, cell penetrant Jumonji C domain containing histone lysine demethylase 4 subfamily (KDM4) inhibitors, compound profiling in cell-based target engagement assays” (Eur J Med Chem, 2019).

Positions count from the first letter of the chain named. Active and inactive are the calls of the source. The rule behind the calls is not given here.

In data set [1] the test system is Lysine-specific demethylase 5B (Homo sapiens), Q9UGL1 [H499A,E501A]. Nature of the data set: Inhibition of full length human catalytically inactive KDM5B H499A/E501A mutant transfected in HeLa cells assessed as change in H3K4Me3 level measured after 24 hrs by cell analyser based immunofluorescence assay. A digest of the protocol: (§1)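 HeLa cells grown in DMEM with 10% FBS, 37°C, 5% CO₂, seeded 6000 cells/well overnight. Compounds serially diluted 1:3 to 1:5 in medium with 20% FBS, DMSO held constant, then added for 24 h. Histone mark read by immunofluorescence imaging, 10 fields per well at 20X.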

Data set [2] can be described thus: Drug metabolism in human LNCAP cells assessed as metabolite formation at 10 uM measured upto 120 hrs by UPHLC analysis. Type of data set: ADME, cell-based. A digest of the protocol: (§2)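 They were then given 10 μM compound or 0.1% DMSO vehicle. Media and trypsinised cell pellets were collected at 1, 6, 24, 48, 72 and 120 h, frozen at -80 °C, and analysed by UHPLC–Orbitrap MS using full MS/dd-MS² and full MS/AIF.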

The target in data set [3] is Lysine-specific demethylase 5B (Homo sapiens) (UniProt Q9UGL1). As to the kind of experiment: Inhibition of full length human wild type KDM5B transfected in HeLa cells assessed as increase in H3K4Me3 level measured after 24 hrs by cell analyser based immunofluorescence assay.
Data set [4] has as its target T1, Lysine-specific demethylase 4A (Homo sapiens) (UniProt O75164).
T1 sequence (whole entry): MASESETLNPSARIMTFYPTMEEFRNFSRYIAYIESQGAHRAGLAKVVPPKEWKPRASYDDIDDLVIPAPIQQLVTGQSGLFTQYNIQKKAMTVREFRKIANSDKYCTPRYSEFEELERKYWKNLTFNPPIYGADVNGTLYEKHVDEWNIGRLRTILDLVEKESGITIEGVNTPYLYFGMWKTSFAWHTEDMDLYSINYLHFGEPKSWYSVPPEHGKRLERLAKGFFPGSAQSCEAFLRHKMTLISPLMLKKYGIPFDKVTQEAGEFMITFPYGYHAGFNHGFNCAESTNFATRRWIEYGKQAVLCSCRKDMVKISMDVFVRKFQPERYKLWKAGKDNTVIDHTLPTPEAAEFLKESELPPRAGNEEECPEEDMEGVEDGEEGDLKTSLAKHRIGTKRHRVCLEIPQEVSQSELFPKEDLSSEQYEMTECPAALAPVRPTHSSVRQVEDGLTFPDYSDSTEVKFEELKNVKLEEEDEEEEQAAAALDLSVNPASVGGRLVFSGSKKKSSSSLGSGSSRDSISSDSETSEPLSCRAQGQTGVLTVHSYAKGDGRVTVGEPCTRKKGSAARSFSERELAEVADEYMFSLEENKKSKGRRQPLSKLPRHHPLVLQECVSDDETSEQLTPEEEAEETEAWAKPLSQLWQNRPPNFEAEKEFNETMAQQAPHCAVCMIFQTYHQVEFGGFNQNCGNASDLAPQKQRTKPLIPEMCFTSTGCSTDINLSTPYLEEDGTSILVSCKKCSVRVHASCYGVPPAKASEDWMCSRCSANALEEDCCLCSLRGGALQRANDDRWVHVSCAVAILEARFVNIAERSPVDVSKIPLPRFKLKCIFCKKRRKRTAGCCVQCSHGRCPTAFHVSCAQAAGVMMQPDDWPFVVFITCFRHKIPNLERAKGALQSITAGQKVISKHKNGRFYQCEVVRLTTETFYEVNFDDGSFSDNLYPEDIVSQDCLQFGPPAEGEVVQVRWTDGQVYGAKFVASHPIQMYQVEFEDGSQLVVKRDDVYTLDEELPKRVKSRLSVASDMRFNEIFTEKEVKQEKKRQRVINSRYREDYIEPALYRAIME
Nature of the data set: Inhibition of FLAG tagged full length wild type human KDM4A transfected in HeLa cells assessed as increase in H3K9Me3 level measured after 24 hrs by cell analyser based immunofluorescence assay.

For data set [5], the system named is T2, Lysine-specific demethylase 4A (Homo sapiens), O75164 [H188A,E190A].
T2 sequence (whole entry): T1 sequence (whole entry) with H188A, E190A
Nature of the data set: Inhibition of FLAG tagged full length catalytically inactive human KDM4A H188A/E190A mutant transfected in HeLa cells assessed as change in H3K9Me3 level measured after 24 hrs by cell analyser based immunofluorescence assay. A digest of the protocol: as §1

Data set [6] can be described thus: Drug uptake in human LNCAP cells at 10 uM measured upto 120 hrs by UPHLC analysis. The settings on record: TDE = time-dependent effect. It is filed as ADME, cell-based. A digest of the protocol: as §2

Lysine-specific demethylase 5B (Homo sapiens), Q9UGL1 [H499A,E501A], sequence (Q9UGL1 whole entry H499A/E501A): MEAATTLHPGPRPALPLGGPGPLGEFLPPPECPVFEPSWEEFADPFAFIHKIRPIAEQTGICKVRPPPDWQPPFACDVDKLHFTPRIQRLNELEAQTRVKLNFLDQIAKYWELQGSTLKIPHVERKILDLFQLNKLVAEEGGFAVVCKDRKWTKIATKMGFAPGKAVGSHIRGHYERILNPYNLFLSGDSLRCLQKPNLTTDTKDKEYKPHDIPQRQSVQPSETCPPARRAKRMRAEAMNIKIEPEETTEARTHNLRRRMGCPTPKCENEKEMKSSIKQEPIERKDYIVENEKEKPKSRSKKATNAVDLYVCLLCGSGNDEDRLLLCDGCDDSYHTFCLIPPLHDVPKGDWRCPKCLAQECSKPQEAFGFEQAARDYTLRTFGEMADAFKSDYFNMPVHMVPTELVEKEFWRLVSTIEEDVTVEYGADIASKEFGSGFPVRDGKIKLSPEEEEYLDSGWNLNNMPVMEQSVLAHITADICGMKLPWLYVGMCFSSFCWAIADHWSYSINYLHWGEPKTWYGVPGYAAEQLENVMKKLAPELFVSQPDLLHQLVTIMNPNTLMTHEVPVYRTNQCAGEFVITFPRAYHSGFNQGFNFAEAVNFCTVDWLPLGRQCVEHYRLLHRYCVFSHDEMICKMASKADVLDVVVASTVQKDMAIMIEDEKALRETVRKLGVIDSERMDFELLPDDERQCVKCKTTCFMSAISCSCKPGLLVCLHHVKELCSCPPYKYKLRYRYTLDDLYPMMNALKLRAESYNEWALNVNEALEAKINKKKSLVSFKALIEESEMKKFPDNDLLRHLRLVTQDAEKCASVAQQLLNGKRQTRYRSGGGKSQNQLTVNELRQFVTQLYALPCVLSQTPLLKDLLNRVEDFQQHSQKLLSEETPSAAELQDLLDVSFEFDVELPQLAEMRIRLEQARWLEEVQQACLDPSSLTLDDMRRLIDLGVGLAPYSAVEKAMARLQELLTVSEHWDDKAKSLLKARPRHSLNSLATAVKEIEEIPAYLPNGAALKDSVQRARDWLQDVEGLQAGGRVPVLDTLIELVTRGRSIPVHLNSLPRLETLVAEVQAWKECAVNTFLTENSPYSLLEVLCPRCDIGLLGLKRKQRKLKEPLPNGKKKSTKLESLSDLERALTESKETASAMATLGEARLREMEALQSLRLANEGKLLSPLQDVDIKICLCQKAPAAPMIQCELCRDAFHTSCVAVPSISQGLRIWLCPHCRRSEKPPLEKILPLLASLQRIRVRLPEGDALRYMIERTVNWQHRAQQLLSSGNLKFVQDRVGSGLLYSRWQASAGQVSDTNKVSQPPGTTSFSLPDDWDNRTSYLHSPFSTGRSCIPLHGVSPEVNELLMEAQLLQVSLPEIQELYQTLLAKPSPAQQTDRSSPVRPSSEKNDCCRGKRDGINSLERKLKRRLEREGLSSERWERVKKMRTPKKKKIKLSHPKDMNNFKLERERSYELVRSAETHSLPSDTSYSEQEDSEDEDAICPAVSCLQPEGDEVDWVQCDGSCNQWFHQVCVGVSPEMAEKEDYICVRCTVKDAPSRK
Lysine-specific demethylase 5B (Homo sapiens), sequence (Q9UGL1 whole entry): as the sequence (Q9UGL1 whole entry H499A/E501A) above, with A499H, A501E counted along it

For the molecule `O=c1[nH]cnc2c(-n3cc(CCN4CCC5(CCc6ccccc65)CC4)cn3)cccc12`, the inhibition result in data set [1], in data set [3], in data set [4] and in data set [5] was “inactive” throughout. In addition, the Drug metabolism result in data set [2] is recorded as “Metabolite_Notdetected”. The Drug uptake result in data set [6] was “Tde”.

`O=c1[nH]cnc2c(-n3cc(CCN4CCC5(CCc6ccccc65)CC4)cn3)nccc12`: the inhibition result in data set [1] and in data set [5] was “inactive” throughout. In addition, in data set [2], the Drug metabolism entry is “Metabolite_Notdetected”. The Drug uptake entry in data set [6] is recorded as “Tde”.
